Experimental data published in ChEMBL document CHEMBL1157725 (Bioorg Med Chem, 2010).
Active and inactive are the calls of the source. The rule behind the calls is not given here.

Columns and labels:
SK-MEL-2 = assay: Growth inhibition of human SK-MEL-2 cells after 48 hrs by SRB assay; assay type: functional; settings: SK-MEL-2, 48 h
Procedure, shortened: (§1)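 NCI human tumor cell line panel. Cells exposed for 48 h to five concentrations in a 10-fold serial dilution. Growth inhibition read as total cell protein by sulforhodamine B staining. GI50 calculated from log dose–response curves.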

SK-MEL-5 = assay: Growth inhibition of human SK-MEL-5 cells after 48 hrs by SRB assay; assay type: functional; settings: SK-MEL-5, 48 h; procedure, shortened: as §1
UACC-257 = assay: Growth inhibition of human UACC257 cells after 48 hrs by SRB assay; assay type: functional; settings: UACC-257, 48 h; procedure, shortened: as §1
UACC-62 = assay: Growth inhibition of human UACC62 cells after 48 hrs by SRB assay; assay type: functional; settings: UACC-62, 48 h; procedure, shortened: as §1
IGROV-1 = assay: Growth inhibition of human IGROV1 cells after 48 hrs by SRB assay; assay type: functional; settings: IGROV-1, 48 h
Procedure, shortened: (§2)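 This is the NCI cell-line panel. Cells are exposed for 48 h to five concentrations in 10-fold serial dilution. Growth is read by the SRB protein assay, and GI₅₀ is calculated from log dose–response curves.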

OVCAR-3 = assay: Growth inhibition of human OVCAR-3 cells after 48 hrs by SRB assay; assay type: functional; settings: OVCAR-3, 48 h; procedure, shortened: as §2
OVCAR-4 = assay: Growth inhibition of human OVCAR4 cells after 48 hrs by SRB assay; assay type: functional; settings: OVCAR-4, 48 h; procedure, shortened: as §2
OVCAR-5 = assay: Growth inhibition of human OVCAR5 cells after 48 hrs by SRB assay; assay type: functional; settings: OVCAR-5, 48 h; procedure, shortened: as §2
OVCAR-8 = assay: Growth inhibition of human OVCAR8 cells after 48 hrs by SRB assay; assay type: functional; settings: OVCAR-8, 48 h; procedure, shortened: as §2
SK-OV-3 = assay: Growth inhibition of human SKOV3 cells after 48 hrs by SRB assay; assay type: functional; settings: SK-OV-3, 48 h; procedure, shortened: as §1
786-0 = assay: Growth inhibition of human 786-0 cells after 48 hrs by SRB assay; assay type: functional; settings: 786-0, 48 h; procedure, shortened: as §2
A498 = assay: Growth inhibition of human A498 cells after 48 hrs by SRB assay; assay type: functional; settings: A498, 48 h; procedure, shortened: as §2
ACHN = assay: Growth inhibition of human ACHN cells after 48 hrs by SRB assay; assay type: functional; procedure, shortened: as §2
CAKI-1 = assay: Growth inhibition of human Caki1 cells after 48 hrs by SRB assay; assay type: functional; settings: CAKI-1, 48 h; procedure, shortened: as §2
RXF 393 = assay: Growth inhibition of human RXF393 cells after 48 hrs by SRB assay; assay type: functional; settings: RXF 393, 48 h; procedure, shortened: as §2
SN12C = assay: Growth inhibition of human SN12C cells after 48 hrs by SRB assay; assay type: functional; procedure, shortened: as §1
TK-10 = assay: Growth inhibition of human TK10 cells after 48 hrs by SRB assay; assay type: functional; settings: TK-10, 48 h; procedure, shortened: as §1
UO-31 = assay: Growth inhibition of human UO31 cells after 48 hrs by SRB assay; assay type: functional; settings: UO-31, 48 h; procedure, shortened: as §1
PC-3 = assay: Growth inhibition of human PC3 cells after 48 hrs by SRB assay; assay type: functional; settings: PC-3, 48 h; procedure, shortened: as §2
DU-145 = assay: Growth inhibition of human DU145 cells after 48 hrs by SRB assay; assay type: functional; settings: DU-145, 48 h; procedure, shortened: as §2
MCF7 [1] = assay: Growth inhibition of human MCF7 cells after 48 hrs by SRB assay; assay type: functional; settings: MCF7, 48 h; procedure, shortened: as §2
NCI/ADR-RES = assay: Growth inhibition of human NCI/ADR-RES cells after 48 hrs by SRB assay; assay type: functional; procedure, shortened: as §2
MDA-MB-231 = assay: Growth inhibition of human MDA-MB-231 cells after 48 hrs by SRB assay; assay type: functional; settings: MDA-MB-231, 48 h; procedure, shortened: as §2
[2] = Growth inhibition of human Hs 578T cells after 48 hrs by SRB assay; assay type: functional; procedure, shortened: as §2
MDA-MB-435 = assay: Growth inhibition of human MDA-MB-435 cells after 48 hrs by SRB assay; assay type: functional; settings: MDA-MB-435, 48 h; procedure, shortened: as §2
BT-549 = assay: Growth inhibition of human BT549 cells after 48 hrs by SRB assay; assay type: functional; settings: BT-549, 48 h; procedure, shortened: as §2
MCF7 [3] = assay: Cell cycle arrest in human MCF7 cells by accumulation at G2/M phase at 0.1 uM after 48 hrs by flow cytometry (Rvb=5.9%); assay type: functional
MCF7 [4] = assay: Cell cycle arrest in human MCF7 cells by accumulation at G2/M phase at 1 uM after 48 hrs by flow cytometry (Rvb=5.9%); assay type: functional
MCF7 [5] = assay: Cell cycle arrest in human MCF7 cells by accumulation at G2/M phase at 5 uM after 48 hrs by flow cytometry (Rvb=5.9%); assay type: functional
MCF7 [6] = assay: Cell cycle arrest in human MCF7 cells by accumulation at G2/M phase at 10 uM after 48 hrs by flow cytometry (Rvb=5.9%); assay type: functional
HUVEC = assay: Antiangiogenic activity in HUVEC cells assessed inhibition of tube formation at 1 uM after 16 hrs by tube formation assay; assay type: functional, cell-based; settings: Homo sapiens
Procedure, shortened: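 HUVEC cells (1 × 10⁵) are seeded onto a Matrigel surface and tube formation is scored after treatment.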

Aorta = assay: Antiangiogenic activity in rat aortic rings assessed inhibition of sprouts formation at 5 uM after 6 days by aortic ring assay; assay type: functional, tissue-based
[7] = Displacement of [3H]colchicine from tubulin at 5 uM by DEAE-cellulose filter method

COc1ccc(/C=C/C(=O)c2cc(OC)c(OC)c(OC)c2)cc1B(O)O
GI50 (SK-MEL-2): 3330 nM | GI50 (SK-MEL-5): 310 nM | GI50 (UACC-257): 4410 nM | GI50 (UACC-62): 34 nM | GI50 (IGROV-1): 88 nM | GI50 (OVCAR-3): 2080 nM | GI50 (OVCAR-4): 2060 nM | GI50 (OVCAR-5): 1810 nM | GI50 (OVCAR-8): 300 nM | GI50 (SK-OV-3): < 10 nM | GI50 (786-0): 390 nM | GI50 (A498): 4760 nM | GI50 (ACHN): 520 nM | GI50 (CAKI-1): 6390 nM | GI50 (RXF 393): 390 nM | GI50 (SN12C): 460 nM | GI50 (TK-10): 20900 nM | GI50 (UO-31): 320 nM | GI50 (PC-3): 250 nM | GI50 (DU-145): 50 nM | GI50 (MCF7 [1]): 34 nM | GI50 (NCI/ADR-RES): 50 nM | GI50 (MDA-MB-231): 110 nM | GI50 [2]: 46 nM | GI50 (MDA-MB-435): 1950 nM | GI50 (BT-549): 21 nM | Activity (MCF7 [3]): 6.4% | Activity (MCF7 [4]): 7.1% | Activity (MCF7 [5]): 7.4% | Activity (MCF7 [6]): 14% | inhibition (HUVEC): Active | inhibition (Aorta): Active | inhibition [7]: 4.4%
